Data: ChEMBL document CHEMBL3085721, “Nonhydrolyzable ATP analogues as selective inhibitors of human NPP1: a combined computational/experimental study” (J Med Chem, 2013)
Calls of active or inactive are those of the source. No cut-off for these calls is given here.

Legend:
[1] = molecular target: T1, Ectonucleotide pyrophosphatase/phosphodiesterase family member 1 (Homo sapiens) (UniProt P22413); assay: Competitive inhibition of human NPP1 expressed in COS7 cells assessed as production of p-nitrophenol using pnp-TMP as the substrate preincubated at 25 to 100 uM for 3 mins before substrate addition measured after 15 mins by Dixon/Cornish Bowden method; format: cell-based; conditions: COS-7
T1 sequence (whole entry): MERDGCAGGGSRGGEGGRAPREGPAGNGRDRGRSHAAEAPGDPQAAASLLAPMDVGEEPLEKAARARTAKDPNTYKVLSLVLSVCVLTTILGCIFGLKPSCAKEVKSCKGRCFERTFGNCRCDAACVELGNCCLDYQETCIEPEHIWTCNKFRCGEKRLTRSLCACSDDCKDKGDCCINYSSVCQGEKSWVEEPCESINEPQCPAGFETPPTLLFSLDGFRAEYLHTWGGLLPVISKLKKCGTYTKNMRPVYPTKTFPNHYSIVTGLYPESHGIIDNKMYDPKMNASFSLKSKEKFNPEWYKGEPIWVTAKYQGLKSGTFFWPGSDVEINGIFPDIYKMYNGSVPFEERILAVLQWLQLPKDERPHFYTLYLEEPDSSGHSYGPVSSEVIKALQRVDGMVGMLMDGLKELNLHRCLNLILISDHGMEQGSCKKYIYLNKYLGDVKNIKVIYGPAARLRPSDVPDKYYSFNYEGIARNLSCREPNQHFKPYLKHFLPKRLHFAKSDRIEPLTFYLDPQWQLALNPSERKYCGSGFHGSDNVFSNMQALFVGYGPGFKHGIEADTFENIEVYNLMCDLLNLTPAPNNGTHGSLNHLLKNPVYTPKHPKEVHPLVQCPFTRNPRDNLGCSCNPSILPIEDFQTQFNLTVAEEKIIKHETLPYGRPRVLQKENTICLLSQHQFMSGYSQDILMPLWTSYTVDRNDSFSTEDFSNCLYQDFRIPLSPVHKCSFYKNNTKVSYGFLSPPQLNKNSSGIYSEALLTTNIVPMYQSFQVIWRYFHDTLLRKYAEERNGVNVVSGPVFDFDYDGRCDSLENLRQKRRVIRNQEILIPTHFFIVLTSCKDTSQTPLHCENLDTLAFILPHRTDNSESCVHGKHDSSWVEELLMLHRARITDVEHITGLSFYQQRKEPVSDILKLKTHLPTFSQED
Method in brief: (§1)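 Crude protein extract from COS-7 cells transiently transfected with human NPP1 (sonicated, debris cleared at 300g), preincubated 3 min at 37 °C with inhibitor (0, 25, 50, 100 μM) in 1 mM CaCl2, 140 mM NaCl, 5 mM KCl, 50 mM Tris pH 8.5. pnp-TMP (25, 50, 100 μM) added; p-nitrophenol read at 410 nm after 15 min. Ki,app and inhibition type from Dixon and Cornish-Bowden plots, three independent experiments.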

[2] = molecular target: T2, Ectonucleoside triphosphate diphosphohydrolase 8 (Homo sapiens) (UniProt Q5MY95); assay: Inhibition of human NTPDase8 assessed as amount of inorganic phosphate released using ATP as the substrate preincubated at 100 uM for 3 mins before substrate addition after 15 mins by malachite green reagent method
T2 sequence (whole entry): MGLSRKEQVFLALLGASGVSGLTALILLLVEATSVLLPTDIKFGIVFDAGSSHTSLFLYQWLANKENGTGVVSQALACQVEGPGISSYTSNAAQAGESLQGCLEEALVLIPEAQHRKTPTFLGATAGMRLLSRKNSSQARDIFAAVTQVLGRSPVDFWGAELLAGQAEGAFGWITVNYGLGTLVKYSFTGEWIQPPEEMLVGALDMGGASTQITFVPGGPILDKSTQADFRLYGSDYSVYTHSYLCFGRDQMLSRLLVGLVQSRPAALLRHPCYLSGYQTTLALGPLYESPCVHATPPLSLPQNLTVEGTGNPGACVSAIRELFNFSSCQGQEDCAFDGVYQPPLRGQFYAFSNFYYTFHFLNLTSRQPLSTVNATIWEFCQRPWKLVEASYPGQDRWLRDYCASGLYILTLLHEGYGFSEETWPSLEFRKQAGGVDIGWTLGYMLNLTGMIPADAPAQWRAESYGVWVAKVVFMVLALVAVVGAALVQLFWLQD
Method in brief: (§2)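 Crude extracts of COS-7 cells transiently transfected with human NTPDase1, -2, -3 or -8, preincubated 3 min at 37 °C in Tris-Ringer medium pH 7.4 with analogue (final 100 μM). Started with 100 μM ATP, stopped after 15 min with malachite green; released Pi read at 630 nm. ATP alone set as 100%. Mean ± SD of 3−6 experiments in triplicate.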

[3] = molecular target: T3, Ectonucleoside triphosphate diphosphohydrolase 3 (Homo sapiens) (UniProt O75355); assay: Inhibition of human NTPDase3 assessed as amount of inorganic phosphate released using ATP as the substrate preincubated at 100 uM for 3 mins before substrate addition after 15 mins by malachite green reagent method; method in brief: as §2
T3 sequence (whole entry): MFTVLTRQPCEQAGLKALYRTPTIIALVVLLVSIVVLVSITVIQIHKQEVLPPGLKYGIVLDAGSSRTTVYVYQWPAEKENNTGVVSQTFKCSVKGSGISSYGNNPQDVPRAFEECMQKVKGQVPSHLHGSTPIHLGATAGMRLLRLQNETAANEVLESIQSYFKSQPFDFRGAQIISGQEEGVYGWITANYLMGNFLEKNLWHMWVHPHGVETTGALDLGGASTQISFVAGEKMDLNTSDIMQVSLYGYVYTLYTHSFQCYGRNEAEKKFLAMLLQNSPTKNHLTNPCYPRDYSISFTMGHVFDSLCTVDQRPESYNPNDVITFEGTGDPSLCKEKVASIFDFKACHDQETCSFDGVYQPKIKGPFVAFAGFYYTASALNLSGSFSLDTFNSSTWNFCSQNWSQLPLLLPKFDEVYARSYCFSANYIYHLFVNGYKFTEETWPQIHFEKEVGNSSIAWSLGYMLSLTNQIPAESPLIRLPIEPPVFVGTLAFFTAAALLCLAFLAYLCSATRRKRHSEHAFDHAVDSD

[4] = molecular target: T4, Ectonucleoside triphosphate diphosphohydrolase 1 (Homo sapiens) (UniProt P49961); assay: Inhibition of human NTPDase1 assessed as amount of inorganic phosphate released using ATP as the substrate preincubated at 100 uM for 3 mins before substrate addition after 15 mins by malachite green reagent method; method in brief: as §2
T4 sequence (whole entry): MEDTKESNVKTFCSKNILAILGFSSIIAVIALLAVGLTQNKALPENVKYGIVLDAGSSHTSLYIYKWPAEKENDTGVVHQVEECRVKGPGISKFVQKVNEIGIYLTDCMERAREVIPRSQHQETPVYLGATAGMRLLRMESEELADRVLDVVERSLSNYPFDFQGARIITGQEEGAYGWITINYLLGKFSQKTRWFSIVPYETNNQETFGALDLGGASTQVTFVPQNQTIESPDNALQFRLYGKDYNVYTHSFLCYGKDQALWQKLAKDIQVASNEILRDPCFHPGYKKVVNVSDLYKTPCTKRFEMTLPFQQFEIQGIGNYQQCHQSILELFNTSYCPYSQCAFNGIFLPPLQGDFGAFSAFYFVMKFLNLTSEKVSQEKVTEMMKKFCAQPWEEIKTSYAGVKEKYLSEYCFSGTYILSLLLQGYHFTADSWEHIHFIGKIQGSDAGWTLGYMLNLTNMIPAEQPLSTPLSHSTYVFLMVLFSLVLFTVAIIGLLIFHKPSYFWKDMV

[5] = molecular target: T1, Ectonucleotide pyrophosphatase/phosphodiesterase family member 1 (Homo sapiens); assay: Inhibition of human NPP1 expressed in COS7 cells assessed as production of p-nitrophenol using pnp-TMP as the substrate preincubated at 100 uM for 3 mins before substrate addition measured after 15 mins […]; format: cell-based; conditions: COS-7
Method in brief: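 Crude extracts of COS-7 cells transiently transfected with human NPP1 or NPP3, preincubated 3 min at 37 °C in 1 mM CaCl2, 140 mM NaCl, 5 mM KCl, 50 mM Tris pH 8.5 with analogue at 100 μM. Reaction started with 100 μM pnp-TMP; p-nitrophenol at 410 nm after 15 min. Activity without analogue set as 100%. Mean ± SD of 3−6 experiments in triplicate.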

[6] = molecular target: T5, Ectonucleotide pyrophosphatase/phosphodiesterase family member 1 (Homo sapiens, UniProt P22413); assay: Mixed type inhibition of human NPP1 expressed in COS7 cells assessed as production of p-nitrophenol using pnp-TMP as the substrate preincubated for 3 mins before substrate addition measured after 15 mins by Dixon/Cornish Bowden method; format: cell-based, COS-7; conditions: read-out: Ki(app); method in brief: as §1
T5 sequence (P22413 whole entry): T1 sequence (whole entry)

Question: How did the inhibition [1] turn out when `B[P@@](=O)(OC[C@H]1O[C@@H](n2cnc3c(N)ncnc32)[C@H](O)[C@@H]1O)OP(=O)(O)C(Cl)(Cl)P(=O)(O)O` was run?
Answer: Active

Question: And the inhibition [2]?
Answer: 30%

Question: And the inhibition [3]?
Answer: 50%

Question: What about the inhibition [4] of the same molecule?
Answer: 50%

Question: And the inhibition [5]?
Answer: 90%

Question: What about the Ki [6] of the same molecule?
Answer: 18 µM
